Only some compounds are listed: those with a hit (about 2% of all), similar ones and a draw of the others.
TCR CD3 inh: human TCR-CD3 binding inhibition. actives 0.37% (n = 360,000). AID 651800. inhibition, % at 9.4 µM. TAMRA-labeled TCR probe fluorescence, biochemical; in the data active = inhibition above about 19%;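 note: recombinant mutant TCR 2C K166C tagged with TAMRA read by polarization; 0% = receptor in buffer alone and 100% = receptor with positive control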
ASAP1 inh: ASAP1 ArfGAP inhibition. Q9ULH1. AID 624377. inhibition, % at 16.5 µM. actives 0.19% (n = 360,000). ASAP1-stimulated ARF1 GTP hydrolysis, GDP FP detection; in the data active = inhibition above about 25%;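 note: 0% = vehicle with enzyme and substrate and 100% = no enzyme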
Target sequence (Q9ULH1 325-724 limits assumed): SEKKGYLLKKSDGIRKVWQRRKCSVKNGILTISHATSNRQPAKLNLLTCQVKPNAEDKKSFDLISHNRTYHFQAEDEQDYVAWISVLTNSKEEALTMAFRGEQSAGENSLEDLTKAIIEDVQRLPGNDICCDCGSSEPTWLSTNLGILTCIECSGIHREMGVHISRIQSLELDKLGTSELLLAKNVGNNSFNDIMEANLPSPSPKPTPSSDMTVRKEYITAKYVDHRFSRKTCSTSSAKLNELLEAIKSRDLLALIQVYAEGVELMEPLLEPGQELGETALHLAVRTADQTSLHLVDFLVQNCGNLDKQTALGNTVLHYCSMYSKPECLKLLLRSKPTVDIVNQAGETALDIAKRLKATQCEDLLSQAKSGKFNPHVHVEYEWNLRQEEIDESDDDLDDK
UHRF1 MBD2 ctr: blocks human UHRF1 binding to methylated DNA. UHRF1 binding to methylated oligo, TR-FRET. inhibition, % at 4.4 µM. actives 0.75% (n = 370,000). AID 687016; in the data active = inhibition above about 21%;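 note: UHRF1 SRA domain binding a hemimethylated CpG hairpin DNA probe; 0% = median of test compound wells and 100% = reference inhibitor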
ARFGAP1 inhibitor: rat ARFGAP1 inhibition; AID 651572; inhibition, % at 16.5 µM; Arfgap1-stimulated ARF1 GTP hydrolysis, GDP FP detection; actives 0.26% (n = 360,000); Q62848;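 active = inhibition above a per-plate limit, mean inhibition of low control wells plus 3 SD, cut at about 25% in these data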;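 note: 0% = DMSO wells with enzyme and 100% = wells lacking Arfgap1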
Target sequence (Q62848 1-136 limits assumed): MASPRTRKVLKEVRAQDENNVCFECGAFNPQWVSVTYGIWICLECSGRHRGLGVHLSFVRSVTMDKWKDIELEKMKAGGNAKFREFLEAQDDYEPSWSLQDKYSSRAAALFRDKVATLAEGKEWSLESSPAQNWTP
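material = rat Arfgap1 catalytic domain, aa 1-136 | also added = human ARF1(Δ1-17)-GTP substrate | compound dosing = one concentration, 16.5 µM, DMSO 1.26% | times = GTP hydrolysis reaction 2 h at 25 °C | measured by = FP, GDP Alexa 633 tracer displaced from anti-GDP antibody, 620/688 nm | evaluation = percent inhibition of Arfgap1-stimulated GTP hydrolysis | replication = single well per compound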
LEDGF integ inh: blocks HIV-1 LEDGF/p75-dependent DNA integration; TR-FRET IN-LEDGF/p75 DNA integration, Eu/Cy5; inhibition, % at 3.7 µM; actives 0.64% (n = 370,000); AID 743269;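 active = inhibition above the screen-wide mean plus 3 SD, cut at about 13% in these data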;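 note: signal is the Cy5 over europium emission ratio at 671 and 618 nm; 0% = plate median of compound wells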
MBD2 DNA inh: inhibitors of human MBD2 binding to methylated oligonucleotide; Q9UBB5; actives 0.31% (n = 370,000); TR-FRET; inhibition, % at 4.4 µM; in the data active = inhibition above about 13%
The depositor's hits bear a star; nt = no result given.

SMILES | TCR CD3 inh | ASAP1 inh | UHRF1 MBD2 ctr | ARFGAP1 inhibitor | LEDGF integ inh | MBD2 DNA inh
CC(C)(C)Cc1c(-c2ccc(C#N)cc2)nc2ccc(Cl)cn12 | -1 | -14 | 21* | -15 | -4 | 4
COc1ccc(-n2cc(-c3ccccc3)c3c(N4CC(C)OC(C)C4)ncnc32)cc1 (configuration not stated) | 0 | 1 | -4 | 7 | 0 | -7
COCCCN(C(=O)c1cc(-c2ccco2)nc2ccccc12)c1c(N)n(Cc2ccccc2)c(=O)[nH]c1=O | 18 | 2 | 23* | -14 | 36* | 12
COC(=O)[C@]12C[C@H](CC(=O)NCC3CCCCC3)C(=O)N(Cc3ccc4c(c3)OCO4)C1=C[C@H](C(C)(C)C)O[C@@H]2C | 1 | 4 | 23* | 6 | -2 | 6
CC(C)OC(=O)N(C)C[C@@H]1OCc2cnnn2CCCC(=O)N([C@H](C)CO)C[C@@H]1C | -2 | 1 | 2 | 7 | 0 | -5
O=C(Nc1nc(-c2ccco2)c(-c2ccco2)s1)c1c(F)cccc1Cl | 7 | 8 | 15 | -25 | 48* | 1
CCOC(=O)N1CCN(C2=C(NS(=O)(=O)c3ccccc3)C(=O)c3ccccc3C2=O)CC1 | -7 | 29* | -2 | 33* | 22* | -9
COc1ccc(NC(=O)COC(=O)CCc2ccc(S(=O)(=O)N3CCOCC3)cc2)cc1Cl | -5 | -1 | 95* | -4 | -3 | 5
CCC(NC(=S)NCc1ccc(F)cc1)c1ccccc1 (configuration not stated) | 6 | -5 | 1 | -4 | 0 | 2
O=C(c1ccc(CSc2ccc(Cl)cc2)o1)N1CCOCC1 | -5 | 4 | 0 | -10 | 0 | -2
O=C1CCCc2ccccc2N1Cc1ccccc1Cl | -3 | -12 | 7 | 25* | -4 | 3
COc1ccc(N(C(=O)CS(=O)CC(=O)Nc2ccc(F)cc2)C(C(=O)NC2CCCCC2)c2cccs2)cc1 (configuration not stated) | 5 | -13 | -2 | 6 | 15* | 0
COc1ccnc(-n2cccc2C#N)c1C#N | -2 | 13 | -1 | 8 | 0 | -2
O=C(Cn1ncc2c1-c1ccccc1OC2)N1CCN(Cc2ccccc2)CC1 | 0 | 2 | 27* | -3 | 2 | 11
C#CCNC(=O)C[C@H]1C[C@@]2(C(=O)OC)C(=C[C@H](C3CCCC3)O[C@@H]2C)N(CCC2=CCCCC2)C1=O | nt | nt | 4 | nt | -4 | 2
Cc1n[nH]c(C)c1S(=O)(=O)N1CCC(C(=O)O)CC1 | -1 | -6 | 21* | 4 | -4 | 10
CC(NC(=O)Nc1cccc([N+](=O)[O-])c1)(C(F)(F)F)C(F)(F)F | 2 | 0 | 73* | -6 | 1 | -4
O=C(CCS(=O)(=O)c1ccc(F)cc1)Nc1nc(-c2ccccn2)cs1 | -3 | 10 | 21* | -6 | -1 | 5
COc1ccc(C(C)=O)cc1Cn1c(C)c(C(=O)NCc2ccc(C(C)C)cc2)sc1=O | 1 | 2 | 2 | -5 | -3 | 5
COc1ccc(C(=O)C2CCN(C(=O)c3ccc(OC)cc3)CC2)cc1 | -3 | -2 | -2 | 3 | 2 | 3
O=C(NCCCNc1ccc(C(F)(F)F)cc1[N+](=O)[O-])c1ccc(Cl)cc1 | -1 | 8 | 52* | 1 | 4 | 0
COc1ccc(NC(=O)CN(c2ccc(C)cc2)S(C)(=O)=O)c(OC)c1 | 0 | -8 | 40* | 15 | -3 | 0
Cc1ccc(Cc2c(-c3ccc(C#N)cc3)nc3ccc(Cl)cn23)cc1 | 4 | -5 | 2 | -13 | 3 | -6
O=C(NCC1CC1)C1(S(=O)(=O)c2ccccc2)CC=CC1 | 2 | -16 | -6 | 5 | 4 | -2
COc1cc(OC)c(NC(=O)CN(C)S(=O)(=O)c2ccc3[nH]c(=O)oc3c2)cc1Cl | 20* | -4 | -1 | 1 | -1 | -8
SMILES | TCR CD3 inh | ASAP1 inh | UHRF1 MBD2 ctr | ARFGAP1 inhibitor | LEDGF integ inh | MBD2 DNA inh
C[C@H](O)[C@@H]1C(=O)N2CCc3ccc(-c4ccccc4)cc3[C@@H]2C[C@@H]1N(C)C(=S)Nc1ccc(F)cc1 | -9 | 4 | 3 | 8 | -1 | -2
CCCCCCN1CCN(C2CN(Cc3cn(Cc4cc(C)cc(C)c4)nn3)S(=O)(=O)C2)CC1 (configuration not stated) | -8 | -6 | 23* | 7 | -3 | 4
COC(=O)[C@]12C[C@H](CC(=O)N3CCN(C(=O)C4CC4)CC3)C(=O)N(Cc3ccco3)C1=C[C@H](COCc1ccccc1)O[C@@H]2C | nt | nt | 1 | nt | 0 | 3
COc1cccc(-n2cc(CNC(=O)C3CCC(=O)N(C4CC4)C3)cn2)c1 (configuration not stated) | 3 | -8 | 21* | 0 | 4 | 9
CCCc1nnc(NC(=O)CCC(=O)NC2CCCC2)s1 | 3 | -13 | 23* | 5 | 0 | 4
CNC(=O)c1sc(-c2ccccc2)nc1C | -1 | 5 | 33* | 6 | -1 | 0
COc1ccccc1NC(=O)COC(=O)c1cc2c(s1)CCC2 | 2 | -7 | 5 | -18 | 5 | -4
O=S1(=O)c2ccc(Br)cc2OC[C@@H](c2ccccc2)N1Cc1cn(CCC2OCCO2)nn1 | nt | nt | 0 | nt | -2 | -1
CC(C)(C)S(=O)N1Cc2cc(C(=O)N3CCc4ccccc4C3)nc(-c3cccc(-c4ccncc4)c3)c2[C@H]1CCO (some centres not stated) | -2 | 12 | -4 | 6 | 9 | -1
C[C@@H]1CN(c2ccc(N3CCNC[C@@H]3C)cc2C#N)C[C@H](C)O1 | 8 | 6 | -1 | -9 | -3 | 5
c1ccc2c(c1)CC(N1CCCCC1)c1ccccc1N2 (configuration not stated) | 5 | 11 | 2 | -14 | -2 | -5
Cc1onc(-c2c(F)cccc2Cl)c1C(=O)c1ccc(F)cc1 | 9 | 1 | 73* | 1 | 1 | -4
N#Cc1ccccc1CN1C(=O)S/C(=C/c2cccn2-c2ccc(C(=O)O)cc2)C1=O | -2 | -1 | 10 | -5 | 5 | 9
Cc1cccc(NC(=O)CN2C(=O)N/C(=C/c3ccc(C)o3)C2=O)c1 | -2 | -7 | 88* | -4 | 4 | -1
CNC(=O)COC(=O)c1cc(-c2ccco2)nc2ccccc12 | 18 | 11 | 11 | -5 | 16* | 3
Cc1ccc(/C=C/C(=O)O)cc1S(=O)(=O)NCc1ccco1 | -1 | 3 | 2 | -10 | 5 | 3
O=C(CCCN1C(=O)/C(=C\c2ccccc2)SC1=S)Nc1ccc(O)cc1C(=O)O | 5 | -3 | 0 | -12 | 2 | -3
Cc1cc(/C=N/NC(=O)C(=O)NCc2ccccn2)c(C)n1-c1ccccc1 | -1 | 0 | 1 | 2 | 2 | -4

Screens from PubChem BioAssay.
